High-throughput results (PubChem BioAssay)
Arr AP2 block = inhibitors of beta-arrestin/AP2 binding, primary screen, biochemical, GPCR trafficking, flow cytometry; beta-arrestin 1 C-terminal peptide binding to AP2 beta2-adaptin appendage (human); FITC-arrestin peptide / GST-AP2 beads; AP2 beta2 appendage carries R879A mutation; inhibition, % at 10 µM; hit rate 0.31% among 340,000;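 active means inhibition above a set limit, near 3 SD of compounds lacking own fluorescence, cut at about 54% in these data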
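System: GST-tagged AP2 beta2-adaptin appendage (R879A) on 4 µm glutathione beads / Reagent: FITC-arrestin peptide, 50 nM / Detection: HyperCyt-sampled flow cytometry, FL1 channel, ex 488/em 535 nm / Timing: 12 min plus 1 h, RT / Buffer or medium: PBS plus Tween 20 (0.05%) and BSA (0.1%)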
PLC-gamma1 inh = PLC-gamma1 enzyme inhibitors, primary screen, biochemical, fluorescence, purified enzyme. 1-phosphatidylinositol 4,5-bisphosphate phosphodiesterase gamma-1 (Homo sapiens), P19174. fluorogenic substrate. inhibition, % at 12.2 µM. hit rate 0.84% among 370,000. AID 720700, 2013; in the data active means inhibition above about 9.5%
Target sequence (P19174 whole entry, looked up): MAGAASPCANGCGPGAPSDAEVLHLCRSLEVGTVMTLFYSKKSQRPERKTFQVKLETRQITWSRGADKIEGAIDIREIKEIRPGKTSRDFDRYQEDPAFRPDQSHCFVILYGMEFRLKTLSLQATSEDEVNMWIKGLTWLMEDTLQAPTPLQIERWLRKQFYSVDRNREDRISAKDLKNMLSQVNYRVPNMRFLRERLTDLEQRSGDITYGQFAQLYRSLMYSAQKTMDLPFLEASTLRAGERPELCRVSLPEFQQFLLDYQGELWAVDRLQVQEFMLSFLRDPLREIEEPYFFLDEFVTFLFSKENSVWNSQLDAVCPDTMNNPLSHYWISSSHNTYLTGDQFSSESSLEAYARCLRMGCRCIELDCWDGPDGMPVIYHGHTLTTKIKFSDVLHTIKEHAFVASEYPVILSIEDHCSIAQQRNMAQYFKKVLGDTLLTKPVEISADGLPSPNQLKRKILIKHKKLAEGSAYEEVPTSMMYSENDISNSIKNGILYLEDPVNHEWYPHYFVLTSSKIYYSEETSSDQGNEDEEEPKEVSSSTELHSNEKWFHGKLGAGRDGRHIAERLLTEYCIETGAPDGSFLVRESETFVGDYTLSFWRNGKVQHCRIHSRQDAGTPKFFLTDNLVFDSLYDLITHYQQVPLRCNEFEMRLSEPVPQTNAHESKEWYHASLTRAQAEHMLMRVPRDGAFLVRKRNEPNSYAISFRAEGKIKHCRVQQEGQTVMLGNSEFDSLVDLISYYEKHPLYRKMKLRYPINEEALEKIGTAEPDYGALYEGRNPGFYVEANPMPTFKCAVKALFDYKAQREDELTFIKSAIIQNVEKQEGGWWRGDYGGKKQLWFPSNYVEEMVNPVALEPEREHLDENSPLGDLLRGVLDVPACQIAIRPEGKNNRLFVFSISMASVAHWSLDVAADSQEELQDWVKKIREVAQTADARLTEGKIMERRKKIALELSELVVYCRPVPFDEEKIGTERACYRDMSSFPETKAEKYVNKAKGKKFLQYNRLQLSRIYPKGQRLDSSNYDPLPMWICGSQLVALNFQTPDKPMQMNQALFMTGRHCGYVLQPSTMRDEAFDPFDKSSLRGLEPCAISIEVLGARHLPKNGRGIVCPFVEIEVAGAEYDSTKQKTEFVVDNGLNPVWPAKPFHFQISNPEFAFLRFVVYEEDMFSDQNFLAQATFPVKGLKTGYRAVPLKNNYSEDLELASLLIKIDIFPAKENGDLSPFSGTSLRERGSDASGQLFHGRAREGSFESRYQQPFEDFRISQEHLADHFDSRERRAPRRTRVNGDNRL
PLCb3 inh = human PLC-beta3 inhibitors, primary screen, biochemical, fluorescence | 1-phosphatidylinositol 4,5-bisphosphate phosphodiesterase beta-3 (Homo sapiens), Q01970 | Purified PLC-beta3, fluorogenic substrate | inhibition, % at 12.2 µM | hit rate 0.18% among 370,000 | AID 720704, 2013; in the data active means inhibition above about 11%
proCasp3 act = activators of human procaspase-3 D3A mutant, primary screen, biochemical, absorbance, PC-3 D3A mutant, single concentration; Caspase-3 (Homo sapiens), P42574; recombinant procaspase-3 D3A, Ac-DEVD-pNA absorbance 405 nm; activation, % at 8.5 µM; hit rate 0.11% among 330,000; AID 463141, 2010;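 active means activation above the mean of all tested compounds plus 3 SD, cut at about 21% in these data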
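Test system: Procaspase-3 D3A mutant, all three cleavage aspartates alanine | Dosing: Single dose, 8.5 µM nominal compound, 0.8% DMSO | Schedule: 1 h preincubation, 2 h reaction | Technique: 405 nm absorbance of p-nitroaniline, reads at 0 and 120 min | Repeats: One well per compound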
sPLA2-III inh = human group III sPLA2 inhibitors, primary screen, biochemical, QFRET, BODIPY PC-A2 liposome substrate; QFRET BODIPY PC-A2 liposome hydrolysis, fluorescence; inhibition, % at 12.2 µM; hit rate 0.56% among 370,000; AID 743126, 2013;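 active means inhibition above mean plus 3 SD of compounds lying within the high and low control bounds, cut at about 19% in these data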
proCasp7 act = procaspase-7 activators, primary screen, counter-screen for procaspase-3 activator project, biochemical, absorbance, HTS, human; hit rate 0.093% among 330,000; AID 463210, 2010; activation, % at 8.5 µM; recombinant procaspase-7, Ac-DEVD-pNA absorbance 405 nm; D23A/D198A/D206A triple mutant, cannot self-cleave; scale: DMSO 0, 5 µM enzyme 100;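 active means percent activation above the screen-wide mean plus 3 SD, cut at about 25% in these data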
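Material: Procaspase-7 triple mutant (PC-7 D3A) | Quantity: 2 µM procaspase-7 mutant as dispensed | Reagent: DEVD-pNA substrate | Times: 1 h preincubation, 2 h reaction | Technique: 405 nm absorbance of p-nitroaniline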
procasp7 triplic = procaspase-7 activators, counter-screen for procaspase-3 activator project, biochemical, absorbance, triplicate, human; 210 tested, under 10 active; activation, % at 8.5 µM; recombinant procaspase-7, Ac-DEVD-pNA absorbance; asp23/198/206-to-Ala mutant, cannot self-cleave; shares compounds with proCasp3 act;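 active means mean activation above a set limit taken from an earlier procaspase-7 screen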
procasp3 conf = activators of human procaspase-3 D3A mutant, confirmation, biochemical, absorbance, PC-3 D3A mutant, triplicate; recombinant PC-3 D3A, Ac-DEVD-pNA absorbance 405 nm; 100% is higher-enzyme control; hit rate 10% among 210; activation, % at 8.5 µM; shares compounds with proCasp3 act;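 active means mean activation above a set limit carried over from the earlier primary screen, cut at about 22% in these data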
A number is an active result; - = inactive; . = no result shown. Most compounds without a hit are left out; they make up all but 1.9% or so of the library.

SMILES | Arr AP2 block | PLC-gamma1 inh | PLCb3 inh | proCasp3 act | sPLA2-III inh | proCasp7 act | procasp7 triplic | procasp3 conf
CC(NC(=O)c1cc2cc([N+](=O)[O-])ccc2oc1=O)C1CCCO1 (stereo not drawn) | - | - | - | 22.1 | - | - | - | 32.0
COCCNc1ncnc2c1cnn2Cc1ccccc1Cl | - | - | - | 22.7 | - | - | - | -
CN(C)c1ccc(CNC(=O)C2(C)Cc3c(-c4ccccc4)ccnc3O2)cc1 (stereo not drawn) | . | - | - | . | - | . | . | .
O=C(O)CCNc1ccc(NCCC(=O)O)c2c1C(=O)c1ccccc1C2=O | - | - | - | - | - | - | . | .
CCCCOCCCNC(=O)C[C@H]1C[C@@]2(C(=O)OC)C(=C[C@H](C(C)C)O[C@@H]2C2CC2)N(Cc2ccc(Cl)cc2Cl)C1=O | . | - | - | . | - | . | . | .
Cc1ccc(N(CC(=O)N/N=C/c2cc(C)n(-c3ccccc3C)c2C)S(C)(=O)=O)cc1 | - | - | - | - | - | - | . | .
CCCCCCNC(=O)c1c(N)[nH]c(C(=O)c2ccccc2)c1-c1ccc(O)cc1 | . | - | - | . | - | . | . | .
Nc1sccc1C(=O)N1CCN(c2ccccc2)CC1 | . | - | - | . | - | . | . | .
CCCN(C(=O)c1cn(CCC)c2ccccc12)c1ccc(Oc2cccnc2)cc1 | . | - | - | . | - | . | . | .
CN(C)/C=N/C1=C(C#N)C(c2ccc(Br)cc2)c2ccc3ccccc3c2O1 (stereo not drawn) | - | - | - | 28.7 | - | - | - | -
COc1ccc(-c2ccc(C#N)c(SCC(=O)OCc3ccccc3)n2)cc1OC | - | - | - | 34.2 | - | - | - | -
Cc1c(O)ccc2c(CN3CCN(C/C=C/c4ccccc4)CC3)cc(=O)oc12 | - | - | - | 23.8 | - | - | - | -
OC(COc1ccc(-c2ccccc2)cc1)CN1CCOCC1 (stereo not drawn) | . | . | . | - | . | - | . | .
Cc1cc(NC(=O)c2cccs2)ncc1NC(=O)c1cccc(F)c1 | - | - | - | - | - | - | . | .
CC(Sc1nncs1)C(=O)Nc1ccc2c(c1)OCCO2 (stereo not drawn) | - | - | - | 22.0 | - | - | - | -
Cc1ccc(S(=O)(=O)Oc2ccc(/C=C(/NC(=O)c3ccccc3)C(=O)O)cc2)cc1 | - | - | - | 56.5 | - | - | - | -
CCOC(=O)[C@@]12CN(C(=O)OC(C)(C)C)CC=C1N(Cc1ccc(OC)cc1)C(=O)[C@H]2CC(=O)N1CCOCC1 | . | - | - | . | - | . | . | .
Cn1c(SCc2ccccc2F)nc2ccccc2c1=O | - | - | - | 22.4 | - | - | - | -
CC(=O)Oc1cccc2c1C(=O)c1c(OC(C)=O)cc(C(=O)O)cc1C2=O | - | - | - | 26.1 | - | - | - | 31.9
CC(=O)Cn1ncc(N(C)Cc2ccccc2)c(Cl)c1=O | - | - | - | - | - | - | . | .
COc1cc(/C=N/NC(=O)c2ccc3c(c2)OCCO3)c(Br)c(Br)c1O | - | - | - | - | - | - | . | .
CCc1nnc(NC(=O)CSc2nnc3c(C)cc4c(C)ccc(C)c4n23)s1 | - | - | - | 22.3 | - | - | - | -
COc1ccc(-n2c(CCc3ccccc3)nnc2SCC(=O)NCc2ccccc2)cc1 | - | - | - | 59.2 | - | - | - | -
CCOc1ccc(-c2c(C(=O)N/N=C/c3ccc(C)s3)nnn2-c2nonc2N)cc1 | - | . | . | 25.7 | . | - | - | -
O=C(O)c1nn(CCOc2ccccc2F)c(=O)c2ccccc12 | - | - | - | 21.5 | - | - | - | -
SMILES | Arr AP2 block | PLC-gamma1 inh | PLCb3 inh | proCasp3 act | sPLA2-III inh | proCasp7 act | procasp7 triplic | procasp3 conf
Cc1ccc(C2Nc3ccc4ccccc4c3C3=C2C(=O)CC(C)(C)C3)o1 (stereo not drawn) | - | . | . | 45.8 | . | - | - | -
COc1ccc(C(=O)Cc2ccccc2)cc1OC | - | - | - | - | - | - | . | .
O=c1cc(CN2CCN(S(=O)(=O)c3ccc4c(c3)OCCO4)CC2)c2ccc(O)cc2o1 | - | - | - | 21.5 | - | - | - | -
O=C(Nc1ccc2c(c1)OCO2)OC1CCC12CCC(c1ccccc1)CC2 (stereo not drawn) | . | - | - | . | - | . | . | .
COc1ccc(C2CC(c3ccc(Cl)cc3)=NN2c2ccc(S(N)(=O)=O)cc2)cc1 (stereo not drawn) | - | - | - | 33.1 | - | - | - | -
CCCC(=O)N(Cc1cc(=O)[nH]c2ccccc12)c1ccccc1 | - | - | - | 74.5 | - | - | - | -
O=c1[nH]c2ccccc2nc1-c1cccs1 | - | - | - | 34.4 | - | - | - | -
Clc1ccc([C@H]2OC[C@@]3(CNCc4ccc5c(c4)OCO5)CS[C@H](c4ccc(Cl)cc4)N23)cc1 | . | - | - | . | - | . | . | .
COC(=O)C1CN(Cc2ccc(Cl)cc2)CCS(=O)(=O)N1Cc1cn(Cc2ccc(OC)cc2)nn1 (stereo not drawn) | . | - | - | . | - | . | . | .
COC(=O)[C@]12C[C@H](CC(=O)NCCc3ccccc3OC)C(=O)N(Cc3ccc4c(c3)OCO4)C1=C[C@H](C(C)C)O[C@@H]2C1CC1 | . | - | - | . | - | . | . | .
O=C(NCCc1c[nH]c2ccccc12)OCc1cn(Cc2ccc(C(F)(F)F)cc2)nn1 | . | - | - | . | - | . | . | .
Cc1ccc(S(=O)(=O)Nc2ccc(-c3nc4ccc(C)cc4s3)cc2)cc1 | - | - | - | 22.5 | - | - | - | -
Cc1ccc(C)c(N(CC(=O)Nc2ccc(-c3nc4ccc(C)cc4s3)cc2)S(C)(=O)=O)c1 | - | - | - | 24.1 | - | - | - | 23.3
C=CCNC(=O)CN(C(=O)Cc1ccc(Cl)cc1)c1cccc(Br)c1 | . | - | - | . | - | . | . | .
O=C(CSc1nnc(COc2ccc(Cl)cc2)n1Cc1ccco1)Nc1cccc2ccccc12 | . | - | - | . | - | . | . | .
